Source: PubChem (Sanford-Burnham Center for Chemical Genomics)
Only some compounds are listed: those with a hit (about 1.3% of all), similar ones and a draw of the others.
PfGluPho inh = PfG6PD (Plasmodium falciparum) enzyme inhibition | 350,000 compounds, 0.78% hits | inhibition, % at 20 µM | AID 504690 | PfGluPho enzyme, NADPH resazurin-diaphorase fluorescence;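 active means inhibition reaching at least a set limit at 20 µM in the primary screen, cut at about 59% in these data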;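 further: 0% = DMSO wells with substrate and 100% = DMSO wells lacking glucose-6-phosphate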
Diaph inh CS = diaphorase inhibition or chemical oxidation counter-screen | diaphorase resazurin-to-resorufin fluorescence, NADH, 16 min; bacterial (C. kluyveri) enzyme, not human | 190,000 compounds, 0.69% hits | inhibition, % at 20 µM | AID 1217;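 active means primary screen inhibition at 20 µM above a set limit, cut at about 50% in these data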;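 further: plate controls were DMSO with full reaction for no effect and wells lacking NADH for full effect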
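Assay system – diaphorase enzyme from Clostridium kluyveri · Amount – diaphorase 0.14 U/mL (working solution) · Times – reaction incubation of 16 min at room temperature · Controls – No-NADH positive control and DMSO neutral control · Signal – resorufin fluorescence 544/590 nm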
HKDC1 inhibitor = HKDC1 (human) hexokinase inhibition; Q2TB90; recombinant HKDC1, G6PDH/diaphorase resazurin coupled fluorescence; inhibition, % at 20 µM; 340,000 compounds, 0.16% hits; AID 493160;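 active means inhibition above about 35% when tested at 20 µM, limit read from the data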;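 further: plate controls were DMSO wells with enzyme for no effect and DMSO wells lacking enzyme for full effect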
Target sequence (Q2TB90 whole entry, looked up): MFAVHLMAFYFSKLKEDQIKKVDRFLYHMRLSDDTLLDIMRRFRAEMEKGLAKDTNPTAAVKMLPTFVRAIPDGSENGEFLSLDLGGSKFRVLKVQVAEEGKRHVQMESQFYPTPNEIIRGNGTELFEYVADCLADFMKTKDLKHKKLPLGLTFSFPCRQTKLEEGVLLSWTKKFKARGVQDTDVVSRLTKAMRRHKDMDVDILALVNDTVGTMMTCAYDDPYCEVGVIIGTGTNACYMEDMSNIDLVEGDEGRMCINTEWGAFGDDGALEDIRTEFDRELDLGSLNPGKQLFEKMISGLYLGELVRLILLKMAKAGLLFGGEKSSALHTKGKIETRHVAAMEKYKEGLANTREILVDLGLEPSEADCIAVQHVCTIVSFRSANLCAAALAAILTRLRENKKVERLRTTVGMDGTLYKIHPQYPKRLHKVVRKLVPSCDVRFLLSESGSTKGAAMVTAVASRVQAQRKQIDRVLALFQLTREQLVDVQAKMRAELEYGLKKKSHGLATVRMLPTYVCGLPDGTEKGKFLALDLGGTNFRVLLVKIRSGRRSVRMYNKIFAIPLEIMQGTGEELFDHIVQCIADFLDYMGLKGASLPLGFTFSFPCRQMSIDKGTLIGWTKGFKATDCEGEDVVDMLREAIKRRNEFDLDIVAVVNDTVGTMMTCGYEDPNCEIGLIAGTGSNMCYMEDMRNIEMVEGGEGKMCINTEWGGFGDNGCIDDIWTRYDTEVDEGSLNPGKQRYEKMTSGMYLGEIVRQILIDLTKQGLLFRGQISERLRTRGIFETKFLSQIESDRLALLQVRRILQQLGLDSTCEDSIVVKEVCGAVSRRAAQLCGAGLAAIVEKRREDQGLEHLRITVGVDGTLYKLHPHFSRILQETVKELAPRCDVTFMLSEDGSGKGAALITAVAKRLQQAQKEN
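Test system: Recombinant HKDC1 (HK5) hexokinase enzyme, produced in-house | Input: HKDC1 at 5 µg/mL | Buffer or medium: Tris pH 8.0 buffer with MgCl2, Tween-20, BSA, BME | Schedule: 90 min reaction incubation at room temperature, dark | Technique: Resazurin-to-resorufin fluorescence via G6PDH and diaphorase coupling, 525/613 nm | Controls: DMSO wells with and without enzyme mix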
G6PDH CS = L. mesenteroides G6PDH inhibition counter-screen; 200,000 compounds, 0.12% hits; AID 1020; inhibition, % at 5 µM; Purified L. mesenteroides G6PDH, diaphorase/resazurin coupled fluorescence, 45 min; in the data active means inhibition above about 50%
HKDC1 act conf2 = HKDC1 (human) activation, single-dose confirmed. shares compounds with HKDC1 inhibitor. recombinant HKDC1, G6PDH/diaphorase resazurin fluorescence; active compounds read low. inhibition, % at 20 µM. 740 compounds, 14% hits. AID 504708;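 active means inhibition at or below a set negative limit, negative inhibition meaning the enzyme was activated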
Active calls of the source: *; nt = not tested or not shown.

SMILES | PfGluPho inh | Diaph inh CS | HKDC1 inhibitor | G6PDH CS | HKDC1 act conf2
Cc1ccc(S(=O)(=O)NNC(=O)c2cccs2)c(C)c1 | -8.9 | 7.7 | 6.3 | 0.3 | nt
O=C(O)C1=C[C@@H](c2csc3ccccc23)C[C@@H](OCCCCO)O1 | -2.2 | 14.8 | -3.5 | 23.4 | nt
Cc1noc(C)c1NC(=O)N(C)C[C@H]1Oc2ccc(NC(=O)Cc3ccccc3)cc2C(=O)N([C@H](C)CO)C[C@@H]1C | 2.8 | nt | -5.4 | nt | nt
O=C1CN(S(=O)(=O)c2cc(C(F)(F)F)ccc2Cl)CCN1 | 25.0 | nt | -2.6 | nt | nt
CCCCNCCOCCOc1ccccc1-c1ccccc1 | 6.2 | 10.3 | -58.9 | 8.8 | -7.3
CS(=O)(=O)c1ccc(C(=O)OCC(=O)NC(=O)Cc2ccccc2)cc1 | 0.5 | nt | 34.8 | nt | -19.4
Cc1cc(C(F)F)n2ncc(C(=O)NCCc3ccccc3Cl)c2n1 | 27.1 | 25.5 | 31.1 | -1.3 | nt
COc1ccc(/C=C/C(=O)NCC2COc3ccccc3O2)cc1OC (configuration not stated) | 0.2 | -9.5 | 2.4 | 9.7 | nt
CCOC(=O)c1ccc(NC(=O)CSc2ccc(-c3ccccn3)nn2)cc1 | 47.1 | nt | 37.2* | nt | 31.3
O=[N+]([O-])c1ccccc1/C=C/C=N/n1c(-c2ccc(Cl)cc2)n[nH]c1=S | 4.2 | 21.5 | -30.6 | -0.6 | nt
COC(=O)[C@]1(C)N[C@H](c2ccc(SC3CCCCC3)c(OC)c2)[C@@H]2C(=O)N(C)C(=O)[C@@H]21 | 10.8 | nt | -1.8 | nt | nt
CC1CCCN(C(=O)COC(=O)c2cc([N+](=O)[O-])ccc2N2CCOCC2)C1 (configuration not stated) | 12.4 | nt | 41.3* | nt | -19.5
Cc1ccccc1/C=C/C(=O)c1ccc([N+](=O)[O-])o1 | 80.2* | nt | 46.5* | nt | 36.0
COc1ccc(-n2c(=S)[nH]c3[nH]ncc3c2=O)cc1 | 49.5 | nt | 0.3 | nt | nt
CCC(=O)NC(c1cccs1)c1cc([N+](=O)[O-])c2cccnc2c1O (configuration not stated) | 34.5 | 31.0 | 8.6 | 37.9 | nt
Oc1ccc2ccccc2c1C=NC1CCCCC1 | 23.9 | 51.9* | 35.2* | 29.9 | -8.4
Cc1ccc2cc(CCNC(=O)c3ccc(S(=O)(=O)N4CCCCC4)cc3)c(=O)[nH]c2c1 | 45.5 | 72.1* | 40.0* | 4.9 | 39.8
Cn1cnnc1SC1c2cccc3cccc(c23)C1NS(=O)(=O)c1ccccc1 (configuration not stated) | -49.8 | 8.5 | -49.1 | 8.8 | -64.0*
COc1ccccc1/C=C\C(=O)NCC(=O)N/N=C/c1ccc(O)cc1O | -29.5 | nt | -40.9 | nt | -32.0
C=CC1=C(C(=O)O)N2C(=O)C(NC(=O)Cc3ccccc3)C2SC1 (configuration not stated) | 9.6 | 18.1 | 40.2* | -0.1 | -8.1
COc1ccccc1NC(=O)c1ccc(-n2cccn2)c([N+](=O)[O-])c1 | 21.7 | 9.9 | -0.2 | 0.1 | nt
COc1ccc(N(C(=O)CCl)C(C(=O)NCCc2ccccc2)c2cccs2)cc1Cl (configuration not stated) | -0.6 | 3.5 | 32.2 | -0.4 | 21.3
COc1ccc(/C=C/C(=O)c2ccc([N+](=O)[O-])o2)cc1 | 28.8 | nt | 30.6 | nt | nt
CCCCCCCCCC(=O)NNC(=O)c1c(O)c2ccccc2n(CC)c1=O | -59.2 | -8.6 | -40.8 | 10.6 | -21.2
O=C(CN1CCCc2ccccc21)N/N=C/c1ccc(O)cc1O | -13.9 | 19.0 | -43.3 | -26.1 | -34.1
SMILES | PfGluPho inh | Diaph inh CS | HKDC1 inhibitor | G6PDH CS | HKDC1 act conf2
CCN(CC)S(=O)(=O)c1cccc(C(=O)N/N=C(\C)c2ccc(O)cc2O)c1 | -34.5 | 15.7 | -42.7 | -15.4 | -19.4
COc1ccc2nc(N3CCCC(C(=O)NCCCN4C(C)CCCC4C)C3)sc2c1 (configuration not stated) | 0.3 | nt | -5.2 | nt | nt
Cc1ccc(S(=O)(=O)N(C(=O)c2ccco2)c2cc3sc(=O)oc3c3ccccc23)cc1 | 54.3 | 47.5 | 36.9* | 3.8 | -5.0
O=C(Nc1ccc(Nc2ccncc2)cc1)c1ccc(Nc2ccnc3ccc([N+](=O)[O-])cc23)cc1 | 49.9 | nt | 43.7* | nt | -7.2
COc1ccc2c(c1)c(=O)oc1c(C)c(OCc3cc(C(=O)O)oc3C)ccc12 | -17.2 | 46.7 | 78.7* | 4.0 | 11.3
COc1cc(/C=C2\SC(=S)N(c3cccnc3)C2=O)ccc1O | -9.2 | nt | 38.2* | nt | 0.7
Cc1cc(S(=O)(=O)N2CCOCC2)ccc1OCC(=O)N1CCCC1 | 2.1 | nt | -8.1 | nt | nt
CCCCCC(=O)Nc1cc(S(=O)(=O)O)cc2cc(S(=O)(=O)O)cc(O)c12 | 45.2 | nt | 32.9 | nt | 18.8
CC1C/C(=C/c2ccncc2)C(=O)/C(=C/c2ccncc2)C1 (configuration not stated) | 9.0 | 6.8 | 43.5* | 0.9 | -4.5
Cc1cc(C(=O)N=Nc2c(O)n(C(C)C)c3ccccc23)n[nH]1 | 23.2 | 54.0* | 40.0* | 4.3 | 34.4
C[C@H](CO)N1C[C@H](C)[C@@H](CN(C)Cc2ccccc2)Oc2ccc(NC(=O)Cn3cnnn3)cc2C1=O | 15.6 | nt | -6.3 | nt | nt
CCc1cc(-c2nnn(CCC3COCCO3)c2C(C)(C)O)ccc1-c1cn(CCc2c[nH]c3ccccc23)nn1 (configuration not stated) | 15.7 | nt | nt | nt | nt
Cc1nc(NS(=O)(=O)c2ccccc2)sc1C(=O)NNS(=O)(=O)c1ccccc1 | -11.1 | nt | -3.0 | nt | nt
O=C(NNC(=S)NC(=O)c1ccccc1[N+](=O)[O-])c1ccccc1[N+](=O)[O-] | -19.9 | 8.1 | -14.0 | 9.8 | nt
O=C(CCc1ccccc1)NCC(=O)N/N=C/c1ccc(O)cc1O | -26.9 | nt | -43.3 | nt | -5.8
COc1ccc2c(c1)c(=O)oc1c(C)c(OCc3ccc(C(=O)O)cc3)ccc12 | -21.9 | nt | 28.9 | nt | nt
Cc1ccc(N=C2C(=S)N(c3ccc(C)cc3)C(=N)N2/N=C/c2ccc(Cl)cc2)cc1 | 30.8 | -6.2 | -119.5 | 5.6 | -45.3*
O=C(NNC(=O)c1ccc(-c2ccc([N+](=O)[O-])cc2)o1)c1ccncc1 | -1.8 | nt | 1.8 | nt | nt
COC(=O)c1cc(=O)n(Cc2ccc(OC)cc2)c(=NCc2ccc(OC)cc2)s1 | 4.6 | 14.4 | -43.4 | -1.0 | -16.1
Cc1nc([N+](=O)[O-])c(Br)n1Cc1ccc(Cl)c(Cl)c1 | 6.0 | 8.7 | 35.0 | 3.5 | 53.8
O=C1C(=Cc2ccc(Br)o2)C(=O)c2ccccc21 | -4.2 | 64.0* | 35.5* | -15.9 | 35.6
COc1ccc(NC(=O)CSc2nc3ccsc3c(=O)n2CCC(=O)O)cc1 | -19.4 | nt | nt | nt | nt
COc1ccc(OC)c(NC(=O)CSc2ccc(-c3ccco3)nn2)c1 | 53.0 | nt | 43.4* | nt | 37.6
